From ChEMBL document CHEMBL3286129, “Optimization of peptidomimetic boronates bearing a P3 bicyclic scaffold as proteasome inhibitors” (Eur J Med Chem, 2014)
The source made the active and inactive calls. No cut-off for these calls is given here.

Assays:
Chymotrypsinogen A = Chymotrypsinogen A (Bos taurus, UniProt P00766); experiment: Inhibition of bovine pancreatic alpha-chymotrypsin using Suc-Leu-Leu-Val-Tyr-AMC as substrate by fluorescence assay
Summary of the method: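 Enzyme incubated at 20 °C in 50 mM Tris pH 8.0, 100 mM NaCl, 5 mM EDTA, 7.5% DMSO with varied inhibitor concentrations. Substrate hydrolysis followed for 10 min. Ki from progress curves; mean of three determinations.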

[1] = target: Proteasome Macropain subunit (Homo sapiens) (UniProt P49721); experiment: Inhibition of trypsin-like activity of 20S proteasome in human erythrocytes using Boc-Leu-Arg-Arg-AMC as substrate by fluorescence assay; type: cell-based
Summary of the method: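 Human 20S proteasome 0.0025 mg/mL at 30 °C in 50 mM Tris pH 7.4, 50 mM NaCl, 0.5 mM EDTA, 0.03% SDS, 7.5% DMSO. Varied inhibitor concentrations; AMC release monitored continuously for 10 min, ex 380/em 460 nm. Ki derived from progress-curve IC50 fit.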

[2] = Cytotoxicity against human melanoma cells assessed as cell growth at 10 uM relative to control; type: functional; conditions: read-out: Activity
Summary of the method: (§1)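 Single-concentration screen against a panel of human cancer cell lines. Each value is the mean percent growth across the cell lines of that tumour subpanel.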

[3] = Cytotoxicity against human prostate cancer cells assessed as cell growth at 10 uM relative to control; type: functional; conditions: Cancer cell lines, read-out: Activity; summary of the method: as §1
[4] = Cytotoxicity against human renal cancer cells assessed as cell growth at 10 uM relative to control; type: functional; conditions: Cancer cell lines, read-out: Activity; summary of the method: as §1
[5] = Cytotoxicity against human CNSC cells assessed as cell growth at 10 uM relative to control; type: functional; conditions: read-out: Activity; summary of the method: as §1
[6] = Cytotoxicity against human NSCLC cells assessed as cell growth at 10 uM relative to control; type: functional; conditions: read-out: Activity; summary of the method: as §1
[7] = target: T1, Proteasome Macropain subunit MB1 (Homo sapiens) (UniProt P28074); experiment: Inhibition of chymotrypsin-like activity of 20S proteasome in human erythrocytes using Suc-Leu-Leu-Val-Tyr-AMC as substrate at 20 uM by fluorescence assay relative to control
T1 sequence (whole entry): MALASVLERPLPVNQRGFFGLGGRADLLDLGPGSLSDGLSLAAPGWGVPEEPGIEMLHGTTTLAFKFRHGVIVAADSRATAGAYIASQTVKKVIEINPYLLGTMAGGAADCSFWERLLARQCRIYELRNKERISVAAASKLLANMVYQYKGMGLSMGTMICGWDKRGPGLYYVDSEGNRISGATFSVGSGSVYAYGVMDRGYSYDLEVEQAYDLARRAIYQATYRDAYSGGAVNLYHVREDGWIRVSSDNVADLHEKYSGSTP
Summary of the method: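 Single inhibitor concentration, equivalent DMSO as negative control. AMC fluorescence read at ex 380/em 460 nm; percent inhibition of ChT-L activity.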

[8] = target: T2, Proteasome Macropain subunit MB1 (Homo sapiens, UniProt P28074); experiment: Inhibition of chymotrypsin-like activity of 20S proteasome in human erythrocytes using Suc-Leu-Leu-Val-Tyr-AMC as substrate by fluorescence assay; conditions: read-out: Ki
T2 sequence (P28074 whole entry): T1 sequence (whole entry)

[9] = Cytotoxicity against human ovarian cancer cells assessed as cell growth at 10 uM relative to control; type: functional; conditions: Cancer cell lines, read-out: Activity; summary of the method: as §1
[10] = Cytotoxicity against human colon cancer cells assessed as cell growth at 10 uM relative to control; type: functional; conditions: Cancer cell lines, read-out: Activity; summary of the method: as §1
[11] = Cytotoxicity against human leukemia cells assessed as cell growth at 10 uM relative to control; type: functional; conditions: read-out: Activity; summary of the method: as §1
[12] = Cytotoxicity against human breast cancer cells assessed as cell growth at 10 uM relative to control; type: functional; conditions: Cancer cell lines, read-out: Activity; summary of the method: as §1
Proteasome component C5 = target: T3, Proteasome component C5 (Homo sapiens, UniProt P20618); experiment: Inhibition of PGPH-like activity of 20S proteasome in human erythrocytes using Z-Leu-Leu-Glu-AMC as substrate by fluorescence assay
T3 sequence (P20618 whole entry): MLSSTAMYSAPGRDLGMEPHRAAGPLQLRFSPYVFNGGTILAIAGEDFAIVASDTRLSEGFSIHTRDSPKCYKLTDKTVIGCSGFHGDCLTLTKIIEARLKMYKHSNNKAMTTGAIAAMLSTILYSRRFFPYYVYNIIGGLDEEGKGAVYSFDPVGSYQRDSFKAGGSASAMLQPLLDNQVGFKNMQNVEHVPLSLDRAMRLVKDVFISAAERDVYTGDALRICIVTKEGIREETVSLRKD
Summary of the method: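 Human 20S proteasome 0.004 mg/mL, 30 °C, 50 mM Tris pH 7.5 with 25 mM KCl, 10 mM NaCl, 1 mM MgCl2, 0.03% SDS, 5% DMSO. Ki from 4-parameter IC50 fit of progress curves, corrected to zero substrate via Km. Mean of three.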

[13] = target: Proteasome component C5 (Homo sapiens) (UniProt P20618); experiment: Inhibition of PGPH-like activity of 20S proteasome in human erythrocytes using Z-Leu-Leu-Glu-AMC as substrate at 20 uM by fluorescence assay relative to control
Summary of the method: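 Single-concentration screen of PGPH activity. Human 20S proteasome (0.004 mg/mL) at 30 °C in 50 mM Tris pH 7.5 with 25 mM KCl, 10 mM NaCl, 1 mM MgCl2, 0.03% SDS, 5% DMSO; equivalent DMSO as control. AMC fluorescence at ex 380/em 460 nm.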

Sequence of Proteasome Macropain subunit (Homo sapiens) (P49721 whole entry): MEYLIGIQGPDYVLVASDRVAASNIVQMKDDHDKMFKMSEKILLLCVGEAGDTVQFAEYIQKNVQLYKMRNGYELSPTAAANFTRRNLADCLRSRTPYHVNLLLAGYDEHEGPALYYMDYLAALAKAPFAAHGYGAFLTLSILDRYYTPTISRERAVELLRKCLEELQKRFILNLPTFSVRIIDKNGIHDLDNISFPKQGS

| Structure (SMILES) | Ki (Chymotrypsinogen A; read-out: Ki) [nM] | inhibition [1] | growth at 10 µM [2] [%] | growth at 10 µM [3] [%] | growth at 10 µM [4] [%] | growth at 10 µM [5] [%] | growth at 10 µM [6] [%] | inhibition [7] [%] | Ki [8] [nM] | growth at 10 µM [9] [%] | growth at 10 µM [10] [%] | growth at 10 µM [11] [%] | growth at 10 µM [12] [%] | Ki (Chymotrypsinogen A) | Ki (Proteasome component C5) | inhibition [13] [%] |
| --- | --- | --- | --- | --- | --- | --- | --- | --- | --- | --- | --- | --- | --- | --- | --- | --- |
| CC(C)C[C@H](NC(=O)Cn1ccc2ccccc2c1=O)B(O)O | 9110 | inactive | 43.5 | 80.2 | 39.8 | 71 | 75.6 | > 40 | 490 | 86.7 | 57.9 | 23.1 | 51.3 | – | – | – |
| COc1cc2ccn(CCC(=O)N[C@@H](CC(C)C)B(O)O)c(=O)c2cc1OC | – | inactive | 63.7 | 98.8 | 89 | 78.3 | 90.3 | > 40 | 85 | 92.6 | 90.8 | 59 | 56.9 | Not Active | – | – |
| CC(C)C[C@H](NC(=O)Cn1ccc2ncccc2c1=O)B(O)O | – | inactive | – | – | – | – | – | – | – | – | – | – | – | Not Active | – | – |
| CC(C)CCNC(=O)CCn1ccc2ccc(Br)cc2c1=O | – | inactive | 94 | 103 | 86.1 | 97.2 | 97.7 | – | – | 104 | 104 | 83.4 | 94.5 | – | – | – |
| CC(C)CCNC(=O)Cn1ccc2ccccc2c1=O | – | inactive | 104 | 101 | 97.4 | 102 | 97.2 | – | – | 104 | 100 | 99.5 | 103 | – | – | – |
| CC(C)CCNC(=O)CCn1ccc2ncccc2c1=O | – | inactive | – | – | – | – | – | – | 4570 | – | – | – | – | – | Not Active | – |
| CC(C)CCNC(=O)CCn1cc(Br)c2ncccc2c1=O | – | inactive | – | – | – | – | – | – | 80 | – | – | – | – | Not Active | – | 44 |
